Measured values from ChEMBL document CHEMBL2417376, “N-Heteroarylmethyl-5-hydroxy-1,2,5,6-tetrahydropyridine-3-carboxylic acid a novel scaffold for the design of uncompetitive α-glucosidase inhibitors” (Bioorg Med Chem, 2013).
Activity calls are given as the source filed them. No cut-off for these calls is given here.

Assays:
Saccharomyces cerevisiae [1] = assay: Inhibition of Saccharomyces cerevisiae alpha-glucosidase using pNPG as substrate assessed as residual activity at 100 uM preincubated for 20 mins followed by substrate addition measured after 45 mins relative to control
In short: (§1)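 α-Glucosidase (0.175 U/ml) in water with compound (1 µL DMSO dilution) pre-incubated 20 min at 37 °C. Then added PBS (140 mM, pH 7.2), reduced glutathione (9 mM) and pNPG (0.9 mM). Incubated 45 min at 37 °C, read at 400 nm. % inhibition = (AC−AS)/AC×100 vs DMSO-only control. Triplicates with blanks.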

[2] = tested on: beta-glucuronidase (Bos taurus); assay: Inhibition of bovine liver beta-glucuronidase using phenolphthalein beta-glucuronide as substrate assessed as residual activity measured liberation of phenolphthalein at 100 uM relative to control
[3] = biological target: Hyaluronidase (Bos taurus) (UniProt Q8SQG8+Q5E985); assay: Inhibition of bovine testes hyaluronidase using hyaluronic acid as substrate assessed as residual activity at 100 uM by nephelometric method relative to control; format: protein assay
In short: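 Hyaluronidase assayed nephelometrically per supplier-recommended protocol. Compounds added from DMSO stock (100 mM), DMSO ≤1% of total volume; activity expressed as percent of activity with DMSO alone.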

[4] = Inhibition of Saccharomyces cerevisiae alpha-glucosidase using pNPG as substrate at 100 uM preincubated for 20 mins followed by substrate addition measured after 45 mins; in short: as §1
Saccharomyces cerevisiae [5] = assay: Uncompetitive inhibition of Saccharomyces cerevisiae alpha-glucosidase using pNPG as substrate at 0.17 to 100 uM by Lineweaver-Burk plot analysis
[6] = Uncompetitive inhibition of Saccharomyces cerevisiae alpha-glucosidase using pNPG as substrate by Cornish-Bowden plot analysis
Saccharomyces cerevisiae [7] = assay: Uncompetitive inhibition of Saccharomyces cerevisiae alpha-glucosidase using pNPG as substrate at 0.17 to 100 uM by Dixon plot analysis

SMILES | Activity (Saccharomyces cerevisiae [1]) | Activity [2] | Activity [3] | IC50 [4] | uncompetitive inhibition (Lineweaver-Burk) (Saccharomyces cerevisiae [5]) | Ki [6] | Inhibition type (qualitative) (Saccharomyces cerevisiae [7])
O=C(O)C1=CCCN(Cc2nc3ccccc3[nH]2)C1 | 93% | 100% | 100% | – | – | – | –
O=C(O)C1=CCCN(Cc2ccccn2)C1 | 95% | 96% | 101% | – | – | – | –
O=C(O)C1=CCCN(Cc2cccnc2)C1 | 102% | 102% | 99% | – | – | – | –
COC(=O)C1=CC(O)CN(Cc2cccnc2)C1 (configuration not stated) | 105% | 102% | 99% | – | – | – | –
COC(=O)C1=CC(O)CN(Cc2ccccc2)C1 (configuration not stated) | 92% | 93% | 99% | – | – | – | –
O=C(O)[C@H]1CN(Cc2ccccc2)CC[C@H]1O | 82% | 102% | 100% | – | – | – | –
O=C(O)[C@H]1CN(Cc2ccccn2)CC[C@H]1O | 95% | 103% | 100% | – | – | – | –
O=C(O)C1=CCCN(Cc2cc(=O)[nH]c(=O)[nH]2)C1 | 97% | 100% | 102% | – | – | – | –
CCOC(=O)N1C=C(C(=O)OC)CCC1 | 109% | 96% | 100% | – | – | – | –
O=C(O)C1=CC(O)CN(Cc2ccccn2)C1 (configuration not stated) | 2% | 103% | 101% | 2 µM | Active | 5.3 µM | Active
COC(=O)C1=CC(O)CN(Cc2ccncc2)C1 (configuration not stated) | 94% | 105% | 99% | – | – | – | –
